In test [1] the target is T1, Thymidylate synthase (Homo sapiens, UniProt P04818). In words: Inhibitory activity against human thymidylate synthase with variable concentration of N5, 10-CH2-H4PteGlu and fixed dUMP (100 uM). In a few lines:
(§1)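 HeLa-S3 TS purified on methotrexate–Sephadex. Tritium release from [5-3H]dUMP with dUMP fixed at 100 μM and CH2-H4PteGlu varied, in 150 mM Tris-HCl pH 7.5 with DTT, NaF, formaldehyde, BSA and sucrose. Reactions ran at 37 °C for 60 min, were stopped with TCA, treated with charcoal, and the supernatant counted. Apparent Ki from replots of double-reciprocal slopes (competitive) or intercepts (noncompetitive) against inhibitor concentration.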

The nature of test [2]: Apparent Ki value for the inhibition of human thymidylate synthase in the presence of variable conc. of N5,10-CH2-H4PteGlu. In a few lines:
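Thymidylate synthase purified from HeLa-S3 cells by methotrexate–Sephadex chromatography. Tritium-release assay, 37 °C for 60 min, at pH 7.5 (Tris-HCl) with DTT, NaF, formaldehyde, BSA and sucrose. dUMP (with [5-3H]dUMP, 10:1) fixed at 100 μM; CH2-H4PteGlu varied. Inhibitor tested at several concentrations. Lineweaver–Burk plots; slopes (competitive) or intercepts (noncompetitive) replotted against inhibitor concentration.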

Test [3] is described as follows: Apparent Ki value for the inhibition of human thymidylate synthase in the presence of variable conc. of dUMP. The gist of the method:
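Enzyme is HeLa-S3 thymidylate synthase, purified on methotrexate–Sephadex. Tritium release from [5-3H]dUMP (10:1 with dUMP), with dUMP varied and CH2-H4PteGlu fixed at 200 μM. Tris-HCl pH 7.5 buffer with DTT, NaF, formaldehyde, BSA and sucrose; 37 °C, 60 min. Inhibitor at several concentrations; double-reciprocal slopes or intercepts replotted against inhibitor concentration.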

For test [4], the target named is T1, Thymidylate synthase. In words: Inhibitory activity against human thymidylate synthase with variable concentration of dUMP and fixed N5,10-CH2-H4PteGlu (200 uM).
The target of test [5] is T1, Thymidylate synthase. Nature of the test: Km of dUMP for human thymidylate synthase with variable concentration of dUMP and fixed N5,10-CH2-H4PteGlu (200 uM).
Test [6] is described as follows: Apparent Ki value for the inhibition of human thymidylate synthase in the presence of variable conc. of dUMP; Ki/Km.
Test [7] is described as follows: Apparent Ki value for the inhibition of human thymidylate synthase in the presence of variable conc. of N5,10-CH2-H4PteGlu; Ki/Km. The gist of the method:
as §1

T1 sequence (P04818 whole entry): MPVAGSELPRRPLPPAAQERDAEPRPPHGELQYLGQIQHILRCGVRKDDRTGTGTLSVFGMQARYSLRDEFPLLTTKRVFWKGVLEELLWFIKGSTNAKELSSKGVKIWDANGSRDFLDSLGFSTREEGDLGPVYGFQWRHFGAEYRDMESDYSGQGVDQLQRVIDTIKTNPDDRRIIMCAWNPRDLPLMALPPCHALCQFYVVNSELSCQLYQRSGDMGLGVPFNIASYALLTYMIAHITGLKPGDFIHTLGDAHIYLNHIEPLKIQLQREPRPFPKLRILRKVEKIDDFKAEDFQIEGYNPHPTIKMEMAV

On to `Nc1nc2c(c(=O)[nH]1)N(Cc1cn([C@H]3C[C@H](O)[C@@H](COP(O)O)O3)c(=O)[nH]c1=O)C(CNc1ccc(C(=O)NC(CCC(=O)O)C(=O)O)cc1)CC2` (some centres not stated), for which the Ki at Thymidylate synthase [1] was 0.25 µM; on Thymidylate synthase [4] it was 0.058 µM. Further, the figures for the Ratio in test [2] and in test [3] were 0.005 and 0.02, respectively.
As for `O=c1ccn([C@H]2C[C@H](O)[C@@H](COP(=O)(O)O)O2)c(=O)[nH]1` [DEOXYURIDINE MONOPHOSPHATE], the Km at Thymidylate synthase [5] is 3 µM.
Regarding `Nc1nc2c(c(=O)[nH]1)N(Cc1cn([C@H]3C[C@H](O)[C@@H](CO)O3)c(=O)[nH]c1=O)C(CNc1ccc(C(=O)NC(CCC(=O)O)C(=O)O)cc1)CC2` (some centres not stated), the Ratio in test [6] worked out at 50; in test [7] it was 4.8. In addition, the Ki on Thymidylate synthase [1] amounted to 240 µM; on Thymidylate synthase [4] it was 150 µM.
For `COP(=O)(O)OC[C@H]1O[C@@H](n2cc(CN3c4c(nc(N)[nH]c4=O)CCC3CNc3ccc(C(=O)NC(CCC(=O)O)C(=O)O)cc3)c(=O)[nH]c2=O)C[C@@H]1O` (some centres not stated) the same measures were 40, 14, 700 µM and 120 µM.
Take `CCOC(=O)CCC(NC(=O)c1ccc(N(CC2CCc3nc(N)[nH]c(=O)c3N2)N=O)cc1)C(=O)OCC` (configuration not stated): the Ki on Thymidylate synthase [1] stood at 150 µM; on Thymidylate synthase [4] it was 240 µM.
`CCOC(=O)CCC(NC(=O)c1ccc(N(CC2CCc3nc(N)nc(O)c3N2)N=O)cc1)C(=O)OCC` (configuration not stated): the Ratio in test [2] was 3; in test [3], 80.

Values taken from ChEMBL document CHEMBL1122546, “A potent multisubstrate analogue inhibitor of human thymidylate synthetase” (J Med Chem, 1984).
